ChEMBL document CHEMBL3596195, “Novel cajaninstilbene acid derivatives as antibacterial agents” (Eur J Med Chem, 2015)
Values after ≈ are worked out from the molar mass of the structure shown.

Key:
[1] = test system: Proteus vulgaris; assay: Antibacterial activity against Proteus vulgaris ATCC49101 assessed as bacterial growth inhibition after 24 hrs by broth dilution method; assay type: functional; conditions: ATCC49101, 24 h
[2] = test system: Escherichia coli; assay: Antibacterial activity against Escherichia coli ATCC25922 assessed as bacterial growth inhibition after 24 hrs by broth dilution method; assay type: functional; conditions: ATCC25922, 24 h
[3] = test system: Staphylococcus aureus; assay: Antibacterial activity against Staphylococcus aureus ATCC25923 assessed as bacterial growth inhibition after 24 hrs by broth dilution method; assay type: functional; conditions: ATCC25923, 24 h
[4] = test system: Staphylococcus aureus; assay: Antibacterial activity against methicillin-resistant Staphylococcus aureus ATCC43300 assessed as bacterial growth inhibition after 24 hrs by broth dilution method; assay type: functional; conditions: ATCC43300, 24 h
[5] = Selectivity index, ratio of IC50 for mouse RAW264.7 cells to MIC for methicillin-resistant Staphylococcus aureus ATCC51033; assay type: toxicity; conditions: read-out: Selectivity Index
How it was run: (§1)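 SI = IC50 in mouse RAW 264.7 macrophages divided by broth-dilution MIC. For cytotoxicity, cells in DMEM/10% FBS/2 mM L-glutamine were seeded at 10,000/well for 12 h. They were then dosed across a concentration gradient in 1% FBS medium with DMSO below 0.1% for 72 h. Read-out was MTT, absorbance 562 nm, 4 wells × at least 3 runs.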

[6] = test system: Staphylococcus aureus; assay: Ratio of penicillin MIC to compound MIC for Staphylococcus aureus ATCC25923 after 24 hrs by broth dilution method; assay type: functional
[7] = test system: Staphylococcus aureus; assay: Antibacterial activity against methicillin-resistant Staphylococcus aureus ATCC523512 assessed as bacterial growth inhibition after 24 hrs by broth dilution method; assay type: functional; conditions: ATCC523512, 24 h
[8] = test system: Staphylococcus aureus; assay: Antibacterial activity against methicillin-resistant Staphylococcus aureus ATCC510019 assessed as bacterial growth inhibition after 24 hrs by broth dilution method; assay type: functional; conditions: ATCC510019, 24 h
[9] = test system: Staphylococcus aureus; assay: Antibacterial activity against methicillin-resistant Staphylococcus aureus ATCC62202 assessed as bacterial growth inhibition after 24 hrs by broth dilution method; assay type: functional; conditions: ATCC62202, 24 h
[10] = test system: Staphylococcus aureus; assay: Antibacterial activity against methicillin-resistant Staphylococcus aureus ATCC513045 assessed as bacterial growth inhibition after 24 hrs by broth dilution method; assay type: functional; conditions: ATCC513045, 24 h
[11] = Selectivity index, ratio of IC50 for mouse RAW264.7 cells to MIC for methicillin-resistant Staphylococcus aureus ATCC43300; assay type: toxicity; conditions: read-out: Selectivity Index; how it was run: as §1
[12] = test system: Staphylococcus aureus; assay: Antibacterial activity against methicillin-resistant Staphylococcus aureus ATCC515992 assessed as bacterial growth inhibition after 24 hrs by broth dilution method; assay type: functional; conditions: ATCC515992, 24 h
[13] = test system: Staphylococcus epidermidis; assay: Antibacterial activity against Staphylococcus epidermidis ATCC12228 assessed as bacterial growth inhibition after 24 hrs by broth dilution method; assay type: functional; conditions: ATCC12228, 24 h
[14] = test system: Staphylococcus aureus; assay: Antibacterial activity against methicillin-resistant Staphylococcus aureus ATCC52056 assessed as bacterial growth inhibition after 24 hrs by broth dilution method; assay type: functional; conditions: ATCC52056, 24 h
[15] = Selectivity index, ratio of IC50 for mouse RAW264.7 cells to MIC for methicillin-resistant Staphylococcus aureus ATCC510019; assay type: toxicity; conditions: read-out: Selectivity Index; how it was run: as §1
[16] = test system: Pseudomonas aeruginosa; assay: Antibacterial activity against Pseudomonas aeruginosa ATCC2785 assessed as bacterial growth inhibition after 24 hrs by broth dilution method; assay type: functional; conditions: ATCC2785, 24 h
[17] = test system: Staphylococcus epidermidis; assay: Ratio of norfloxacin MIC to compound MIC for Staphylococcus epidermidis ATCC12228 after 24 hrs by broth dilution method; assay type: functional
[18] = Selectivity index, ratio of IC50 for mouse RAW264.7 cells to MIC for methicillin-resistant Staphylococcus aureus ATCC513045; assay type: toxicity; conditions: read-out: Selectivity Index; how it was run: as §1
[19] = test system: Staphylococcus aureus; assay: Antibacterial activity against methicillin-resistant Staphylococcus aureus ATCC51033 assessed as bacterial growth inhibition after 24 hrs by broth dilution method; assay type: functional; conditions: ATCC51033, 24 h
[20] = test system: RAW264.7; assay: Cytotoxicity against mouse RAW264.7 cells assessed as inhibition of cell viability after 72 hrs by MTT assay; assay type: cell-based; conditions: RAW264.7, 72 h
How it was run: (§2)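 Mouse RAW 264.7 macrophages grown in DMEM with 10% FBS, 2 mM L-glutamine and penicillin/streptomycin at 37 °C, 5% CO2. Seeded at 10,000 cells/well for 12 h. Compound diluted 1000× from DMSO stock into 1% FBS medium (DMSO under 0.1%), over a concentration gradient, 72 h exposure. MTT formazan dissolved in DMSO for 45 min, absorbance read at 562 nm. Quadruplicate wells, at least three runs (N = 12).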

[21] = Selectivity index, ratio of IC50 for mouse RAW264.7 cells to MIC for methicillin-resistant Staphylococcus aureus ATCC62202; assay type: toxicity; conditions: read-out: Selectivity Index; how it was run: as §1
[22] = test system: Staphylococcus aureus; assay: Antibacterial activity against methicillin-resistant Staphylococcus aureus ATCC425055 assessed as bacterial growth inhibition after 24 hrs by broth dilution method; assay type: functional; conditions: ATCC425055, 24 h
[23] = Selectivity index, ratio of IC50 for mouse RAW264.7 cells to MIC for Staphylococcus epidermidis ATCC12228; assay type: toxicity; conditions: read-out: Selectivity Index; how it was run: as §1
[24] = Selectivity index, ratio of IC50 for mouse RAW264.7 cells to MIC for Staphylococcus aureus ATCC25923; assay type: toxicity; conditions: read-out: Selectivity Index; how it was run: as §1
[25] = Selectivity index, ratio of IC50 for mouse RAW264.7 cells to MIC for methicillin-resistant Staphylococcus aureus ATCC523512; assay type: toxicity; conditions: read-out: Selectivity Index; how it was run: as §1
[26] = Selectivity index, ratio of IC50 for mouse RAW264.7 cells to MIC for methicillin-resistant Staphylococcus aureus ATCC52056; assay type: toxicity; conditions: read-out: Selectivity Index; how it was run: as §1
[27] = Selectivity index, ratio of IC50 for mouse RAW264.7 cells to MIC for Bacillus subtilis ATCC6633; assay type: toxicity; conditions: read-out: Selectivity Index; how it was run: as §1
[28] = Selectivity index, ratio of IC50 for mouse RAW264.7 cells to MIC for methicillin-resistant Staphylococcus aureus ATCC515992; assay type: toxicity; how it was run: as §1
[29] = Cytotoxicity against mouse RAW264.7 cells assessed as cell viability at 8 ug/ml after 72 hrs by MTT assay; assay type: cell-based; conditions: read-out: Activity; how it was run: as §2
[30] = test system: Bacillus subtilis; assay: Antibacterial activity against Bacillus subtilis ATCC6633 assessed as bacterial growth inhibition after 24 hrs by broth dilution method; assay type: functional; conditions: ATCC6633, 24 h
[31] = Selectivity index, ratio of IC50 for mouse RAW264.7 cells to MIC for methicillin-resistant Staphylococcus aureus ATCC425055; assay type: toxicity; conditions: read-out: Selectivity Index; how it was run: as §1

| Structure (SMILES) | MIC [1] [µg/mL] | MIC [2] [µg/mL] | MIC [3] [µg/mL] | MIC [4] [µg/mL] | selectivity ratio [5] | Ratio [6] | MIC [7] [µg/mL] | MIC [8] [µg/mL] | MIC [9] [µg/mL] | MIC [10] [µg/mL] | selectivity ratio [11] | MIC [12] [µg/mL] | MIC [13] [µg/mL] | MIC [14] [µg/mL] | selectivity ratio [15] | MIC [16] [µg/mL] | Ratio [17] | selectivity ratio [18] | MIC [19] [µg/mL] | IC50 [20] [µg/mL] | further results |
| --- | --- | --- | --- | --- | --- | --- | --- | --- | --- | --- | --- | --- | --- | --- | --- | --- | --- | --- | --- | --- | --- |
| COc1cc(/C=C/c2ccccc2F)c(C(=O)O)c(O)c1CC=C(C)C | > 64 | 64 (≈ 180 µM) | 4 (≈ 11.2 µM) | 1 (≈ 2.81 µM) | 6.17 | 64 | 2 (≈ 5.61 µM) | 2 (≈ 5.61 µM) | 0.5 (≈ 1.4 µM) | 2 (≈ 5.61 µM) | 6.17 | 2 (≈ 5.61 µM) | 1 (≈ 2.81 µM) | 2 (≈ 5.61 µM) | 12.3 | > 64 | 8 | 6.17 | 1 (≈ 2.81 µM) | 24.7 (≈ 69.3 µM) | selectivity ratio [21]: 6.17; MIC [22]: 0.5 µg/mL (≈ 1.4 µM); selectivity ratio [23]: 6.17; selectivity ratio [24]: 6.17; selectivity ratio [25]: 6.17; selectivity ratio [26]: 12.3; selectivity ratio [27]: 6.17; selectivity ratio [28]: 12.3; viability at 72 h, 8 ug/ml [29]: 92.7%; MIC [30]: 0.5 µg/mL (≈ 1.4 µM); selectivity ratio [31]: 6.17 |
| COc1cc(/C=C/c2cccc(F)c2)c(C(=O)O)c(O)c1CC=C(C)C | > 64 | > 128 | 4 (≈ 11.2 µM) | 1 (≈ 2.81 µM) | 5.04 | 64 | 2 (≈ 5.61 µM) | 1 (≈ 2.81 µM) | 0.5 (≈ 1.4 µM) | 2 (≈ 5.61 µM) | 5.04 | 1 (≈ 2.81 µM) | 2 (≈ 5.61 µM) | 0.5 (≈ 1.4 µM) | 20.2 | > 64 | 8 | 5.04 | 1 (≈ 2.81 µM) | 20.2 (≈ 56.6 µM) | selectivity ratio [21]: 5.04; MIC [22]: 2 µg/mL (≈ 5.61 µM); selectivity ratio [23]: 5.04; selectivity ratio [24]: 5.04; selectivity ratio [25]: 5.04; selectivity ratio [26]: 40.3; selectivity ratio [27]: 5.04; selectivity ratio [28]: 20.2; viability at 72 h, 8 ug/ml [29]: 91.7%; MIC [30]: 0.5 µg/mL (≈ 1.4 µM); selectivity ratio [31]: 5.04 |
